Screening data from PubChem.
CTSL1 counter – counter-screen for PFM18AAP inhibitors: inhibitors of F. hepatica cathepsin L1; recombinant F. hepatica cathepsin L1, Z-Leu-Arg-MCA fluorescence; inhibition, % at 5.96 µM; actives 0.49% (n = 300,000); AID 1906;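 active means inhibition above the mean of all tested compounds plus 3 SD, set per screening campaign, cut at about 17% in these data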;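 further: 0% = plate median of test compound wells and 100% = 1 µM Z-Phe-Ala-diazomethylketone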
IMP-1 inh – inhibitors of Pseudomonas aeruginosa IMP-1 metallo-beta-lactamase. purified IMP-1, nitrocefin hydrolysis, epi-absorbance fluorescence. inhibition, % at 5.6 µM. actives 0.45% (n = 290,000). AID 1556;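 active means inhibition above the mean plus 3 SD of all compounds in the same screening run, cut at about 4.5% in these data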;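 further: 0% = IMP-1 with DMSO and 100% = DMSO wells lacking enzyme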
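System: Purified IMP-1 | Read-out basis: Percent enzyme inhibition | Controls: IMP-1 with DMSO as 0%, enzyme-free DMSO as 100% | Replicates: One well per compound | Doses: 5.6 µM nominal single concentration | Detection: Epi-absorbance fluorescence, 480 nm excitation, 530 nm emission | Incubation: 25 °C, 15 min preincubation, 25 min reaction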
p-CIP stab down – p/CIP protein destabilization; Q05BA5; F442A p/CIP-EGFP cells, EGFP fluorescence, 16 h; decrease of EGFP signal, % at 10 µM; actives 0.01% (n = 290,000);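 active means EGFP signal decrease of at least 30% at 10 µM or well 3 SD below plate mean, unless failing retest; inactive means the rest, including hits failing retest or dose response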
Target sequence (Q05BA5 1-1403): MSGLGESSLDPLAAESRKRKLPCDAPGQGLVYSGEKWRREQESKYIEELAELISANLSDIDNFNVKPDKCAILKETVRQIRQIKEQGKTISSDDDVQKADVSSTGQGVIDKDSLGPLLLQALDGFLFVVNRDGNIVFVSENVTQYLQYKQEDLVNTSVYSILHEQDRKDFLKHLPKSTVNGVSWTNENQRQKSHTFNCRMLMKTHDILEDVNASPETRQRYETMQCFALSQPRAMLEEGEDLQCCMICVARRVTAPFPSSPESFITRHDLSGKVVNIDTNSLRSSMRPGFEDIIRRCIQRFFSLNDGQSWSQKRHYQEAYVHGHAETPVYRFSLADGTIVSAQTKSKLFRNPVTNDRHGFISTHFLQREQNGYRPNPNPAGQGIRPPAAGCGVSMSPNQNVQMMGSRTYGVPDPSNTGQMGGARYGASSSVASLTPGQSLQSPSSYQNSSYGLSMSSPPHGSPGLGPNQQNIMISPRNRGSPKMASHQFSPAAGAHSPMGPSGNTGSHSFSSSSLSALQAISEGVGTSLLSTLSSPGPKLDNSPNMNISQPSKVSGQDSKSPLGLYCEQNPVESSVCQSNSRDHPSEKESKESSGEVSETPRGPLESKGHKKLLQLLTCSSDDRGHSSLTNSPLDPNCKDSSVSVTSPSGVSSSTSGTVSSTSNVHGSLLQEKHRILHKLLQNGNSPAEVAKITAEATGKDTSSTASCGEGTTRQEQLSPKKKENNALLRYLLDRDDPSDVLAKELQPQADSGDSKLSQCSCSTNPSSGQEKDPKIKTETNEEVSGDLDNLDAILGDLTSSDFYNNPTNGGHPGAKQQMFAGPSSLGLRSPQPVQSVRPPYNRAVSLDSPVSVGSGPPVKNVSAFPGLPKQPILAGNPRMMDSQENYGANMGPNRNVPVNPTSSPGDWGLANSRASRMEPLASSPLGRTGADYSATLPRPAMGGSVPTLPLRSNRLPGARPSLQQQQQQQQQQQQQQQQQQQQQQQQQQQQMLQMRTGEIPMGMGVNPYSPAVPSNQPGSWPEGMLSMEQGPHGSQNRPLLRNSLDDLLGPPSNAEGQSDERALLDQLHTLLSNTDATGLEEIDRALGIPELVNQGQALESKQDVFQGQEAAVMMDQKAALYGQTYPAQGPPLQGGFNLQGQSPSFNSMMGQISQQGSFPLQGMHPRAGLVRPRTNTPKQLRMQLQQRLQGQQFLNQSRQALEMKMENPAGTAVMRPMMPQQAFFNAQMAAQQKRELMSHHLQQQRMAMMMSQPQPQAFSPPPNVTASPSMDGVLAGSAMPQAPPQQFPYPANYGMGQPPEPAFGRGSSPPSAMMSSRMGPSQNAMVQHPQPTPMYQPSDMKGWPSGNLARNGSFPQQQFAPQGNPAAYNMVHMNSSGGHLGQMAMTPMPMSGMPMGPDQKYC
T cell modulator – T cell immune modulation candidate | response (vesicle binding), % at 7 µM | AID 2052 | 2C CD8+ T cell-vesicle binding, flow cytometry; active compounds read low | actives 0.068% (n = 330,000);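 active means response, share of CD8 T cells binding vesicles, and their 90th percentile fluorescence all below set limits, cut at about 80% in these data, passing the limit was not always enough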;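 further: values below 100% mean blocked vesicle binding to the CD8+ T cells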
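Also added: QL9-peptide-loaded Drosophila micro-vesicles bearing Ld, ICAM-1 and B7-1; Test system: purified 2C TCR transgenic mouse naive CD8+ T cells; Measured by: cytometric PE anti-B7-1 and Alexa647 anti-CD8 signals after 1% paraformaldehyde fixation; Timing: binding step 1.5 h, 37 °C, antibody labelling 20 min, ice.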
SUMO HTRF inh – blocks human SUMOylation mediated by UBC9. actives 0.36% (n = 290,000). inhibition, % at 35 µM. P63279. HTRF SUMOylation assay, SAE1/SAE2 + UBC9, in vitro. AID 2006; in the data active means inhibition above about 50%, passing the limit was not always enough
VIM-2 inhibitor – blocks Pseudomonas aeruginosa VIM-2 metallo-beta-lactamase. actives 0.89% (n = 290,000). inhibition, % at 5.6 µM. purified VIM-2, nitrocefin hydrolysis, epi-absorbance fluorescence;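 active means inhibition above the mean of all tested compounds plus 3 SD, cutoff set per screening run, cut at about 7.5% in these data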;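 further: red hydrolysis product quenches plate fluorescence so inhibitors raise well fluorescence; 0% = enzyme with DMSO and 100% = DMSO without enzyme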
An asterisk follows results filed as active. An excerpt weighted towards active compounds, which were near 1.9% of everything screened.

O=C(CCNS(=O)(=O)c1cccc2nsnc12)NCc1ccccc1Cl was read as CTSL1 counter -6, IMP-1 inh 0, p-CIP stab down -7, T cell modulator 468, SUMO HTRF inh 0 and VIM-2 inhibitor 1.
O=c1[nH]c(=O)n(-c2cc(Br)c(O)c(Br)c2)cc1Br was read as CTSL1 counter 33*, IMP-1 inh -2, p-CIP stab down -6, T cell modulator inactive, SUMO HTRF inh 2 and VIM-2 inhibitor 1.
Screening COc1ccc(C(CC(=O)c2ccc(C)cc2)C(C#N)C#N)cc1OC (stereo not given) returned CTSL1 counter 5, IMP-1 inh -3, p-CIP stab down 3, T cell modulator 550, SUMO HTRF inh -19 and VIM-2 inhibitor -2.
`N=c1c(C(=O)NCCN2CCOCC2)cc2c(=O)n3ccccc3nc2n1Cc1ccc(F)cc1` gave CTSL1 counter 0, IMP-1 inh -4, p-CIP stab down 1, T cell modulator 310, SUMO HTRF inh 7 and VIM-2 inhibitor 8.1*.
O=c1cc2oc3cc(O)c(O)cc3c(-c3ccccc3O)c-2cc1O was read as IMP-1 inh 2, p-CIP stab down -82, SUMO HTRF inh 85* and VIM-2 inhibitor 4.
Screening CN(CCO)c1nc(N)c2c(N)nc3c(c2c1C#N)CC(=O)N3C1CCCC1 returned CTSL1 counter -1, IMP-1 inh 0, p-CIP stab down -27, T cell modulator 282, SUMO HTRF inh 101* and VIM-2 inhibitor 0.
Screening CCOc1cc(N2CCOCC2)c(OCC)cc1NC(=O)COC(=O)c1cc2ccccc2cc1O returned CTSL1 counter 58*, IMP-1 inh -2, p-CIP stab down -6, T cell modulator 309, SUMO HTRF inh 2 and VIM-2 inhibitor -1.
For Cc1cccc(NC(=O)CSCC(=O)Nc2cccc3ncccc23)c1 the results were CTSL1 counter -1 and T cell modulator 298.
`O=C(CSc1nnc(NC(=O)c2c(F)cccc2F)s1)NCC1CCCO1` (stereo not given) gave CTSL1 counter -2 and T cell modulator 364.
For CCN(CC(=O)Nc1ccc2c(c1)OCCO2)CC(=O)Nc1ccc(C)c(S(=O)(=O)N(C)C)c1 the results were T cell modulator 244.
`CCOP(=O)(OCC)C(NC(=O)c1cc([N+](=O)[O-])cc([N+](=O)[O-])c1)C(F)(F)F` (stereo not given) gave CTSL1 counter 40*, IMP-1 inh 0, p-CIP stab down 0, T cell modulator 296, SUMO HTRF inh 3 and VIM-2 inhibitor -1.
`O=C(C#Cc1cccc([N+](=O)[O-])c1)c1ccccc1` gave CTSL1 counter 22*, IMP-1 inh -2, p-CIP stab down -7, T cell modulator 248, SUMO HTRF inh 8 and VIM-2 inhibitor 0.
For CNS(=O)(=O)c1cc(NC(=O)c2cncn2-c2ccccc2)ccc1C the results were CTSL1 counter -1, IMP-1 inh -3, p-CIP stab down -12, T cell modulator 256, SUMO HTRF inh 4 and VIM-2 inhibitor -1.
CC(=O)N1N=C(c2ccccc2OC(=O)/C=C/c2ccccc2)CC1c1ccccc1 (stereo not given) was read as CTSL1 counter 0, IMP-1 inh -2, p-CIP stab down -8, T cell modulator 434, SUMO HTRF inh 8 and VIM-2 inhibitor -1.
`Cc1c2cccn2cc[n+]1C` gave CTSL1 counter 2, IMP-1 inh 1, p-CIP stab down -7, T cell modulator 78*, SUMO HTRF inh 23 and VIM-2 inhibitor -1.
Screening COc1ccc(C(C(=O)NCC2CCCO2)N(C(=O)c2snc(C(N)=O)c2N)c2ccccc2C)cc1OC (stereo not given) returned CTSL1 counter 0, IMP-1 inh -2, p-CIP stab down -12, T cell modulator 324, SUMO HTRF inh 17 and VIM-2 inhibitor -4.
Screening COc1ccc(-c2c(C(=O)O)c(C(=O)O)c3n2CCC3)cc1 returned CTSL1 counter 0, IMP-1 inh -1, p-CIP stab down -7, T cell modulator 251, SUMO HTRF inh 3 and VIM-2 inhibitor 11*.
`CCCN(CCC)CCNC(=O)c1cc2c(-c3ccc(Cl)cc3)nn(C)c2s1` gave CTSL1 counter 2, IMP-1 inh -3, p-CIP stab down 4, T cell modulator 251, SUMO HTRF inh 20 and VIM-2 inhibitor -2.
COc1ccc(NS(=O)(=O)c2ccc3c(c2)N(C(C)=O)CC(C)S3)c(OC)c1 (stereo not given) was read as CTSL1 counter -1, IMP-1 inh -4, p-CIP stab down -22, T cell modulator 349, SUMO HTRF inh 8 and VIM-2 inhibitor -4.
CC(C)Oc1cccc(C(=O)Nc2ccc(N3CCN(C)CC3)cc2)c1 was read as CTSL1 counter 0, IMP-1 inh 0, p-CIP stab down -5, T cell modulator 224, SUMO HTRF inh -1 and VIM-2 inhibitor 12*.
NS(=O)(=O)c1ccc(CCNC(=O)C2CCN(S(=O)(=O)c3cccc4cccnc34)CC2)cc1 was read as CTSL1 counter -3, IMP-1 inh -3, p-CIP stab down -4, T cell modulator 54*, SUMO HTRF inh 16 and VIM-2 inhibitor -1.
Cc1csc(=O)n1CC(=O)OCC(=O)NNC(=O)c1ccc(Cl)cc1 was read as T cell modulator 789.
Screening COc1ccccc1-c1c(C#N)c(N)nc2c1CCc1ccccc1-2 returned CTSL1 counter 1, IMP-1 inh -3, p-CIP stab down -17, T cell modulator inactive, SUMO HTRF inh 98* and VIM-2 inhibitor -2.
Screening N#Cc1c(N2CCCC2)nc(N)c2c(N)nc(N3CCCC3)cc12 returned CTSL1 counter 110*, IMP-1 inh -1, p-CIP stab down -12, T cell modulator 392, SUMO HTRF inh 100* and VIM-2 inhibitor -5.
Screening Clc1ccc(Nc2nc(NCCN3CCOCC3)nc(N3CCOCC3)n2)cc1 returned CTSL1 counter 18*, IMP-1 inh -2, p-CIP stab down -14, T cell modulator 298, SUMO HTRF inh -16 and VIM-2 inhibitor 0.
Cn1c(C(=O)N2COCC2(C)C)cc2c(=O)n3ccccc3nc21 was read as CTSL1 counter 2, IMP-1 inh -2, p-CIP stab down -13, T cell modulator 291, SUMO HTRF inh 53* and VIM-2 inhibitor 2.
COCCNC(=O)NC(=O)CN1CCCc2ccccc21 was read as CTSL1 counter -1, IMP-1 inh -2, p-CIP stab down -2, T cell modulator 396, SUMO HTRF inh 9 and VIM-2 inhibitor -1.
`CC(C(=O)N1CCc2ccccc21)N1CCN(Cc2ccccc2)CC1` (stereo not given) gave CTSL1 counter 4, IMP-1 inh 0, p-CIP stab down -10, T cell modulator 215, SUMO HTRF inh 11 and VIM-2 inhibitor 1.
